A selection: hits, their analogues and other compounds. The true share with any hit is near 2%.
Scp-1 inhibitor: Scp-1 (human) phosphatase inhibition | 340,000 compounds, 0.88% hits | Q9GZU7 | Recombinant Scp1, phosphopeptide, malachite green phosphate absorbance | inhibition, % at 20 µM;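 active means inhibition above about 50% at 20 µM, limit read from the data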;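 further: plate controls were DMSO wells with enzyme for no effect and wells lacking enzyme for full effect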
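System: SCP-1 catalytic domain; Reagent: Phospho 17-mer peptide substrate; Doses: one concentration, 20 µM, with 1.0% DMSO; Incubation: 45 min room-temperature reaction, 5 min colour, 30 min stabiliser; Signal: Phosphate-binding colour reagent, absorbance read at 630 nm.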
DNMT1 inh: DNMT1 (human) enzyme inhibition | P26358 | DNMT1 molecular beacon, Hinp1I cleavage, fluorescence | inhibition (reported as % activation of signal), % at 10 µM | 360,000 compounds, 0.83% hits | AID 588458; in the data active means inhibition above about 50%
Target sequence (P26358 504-1616 limits assumed): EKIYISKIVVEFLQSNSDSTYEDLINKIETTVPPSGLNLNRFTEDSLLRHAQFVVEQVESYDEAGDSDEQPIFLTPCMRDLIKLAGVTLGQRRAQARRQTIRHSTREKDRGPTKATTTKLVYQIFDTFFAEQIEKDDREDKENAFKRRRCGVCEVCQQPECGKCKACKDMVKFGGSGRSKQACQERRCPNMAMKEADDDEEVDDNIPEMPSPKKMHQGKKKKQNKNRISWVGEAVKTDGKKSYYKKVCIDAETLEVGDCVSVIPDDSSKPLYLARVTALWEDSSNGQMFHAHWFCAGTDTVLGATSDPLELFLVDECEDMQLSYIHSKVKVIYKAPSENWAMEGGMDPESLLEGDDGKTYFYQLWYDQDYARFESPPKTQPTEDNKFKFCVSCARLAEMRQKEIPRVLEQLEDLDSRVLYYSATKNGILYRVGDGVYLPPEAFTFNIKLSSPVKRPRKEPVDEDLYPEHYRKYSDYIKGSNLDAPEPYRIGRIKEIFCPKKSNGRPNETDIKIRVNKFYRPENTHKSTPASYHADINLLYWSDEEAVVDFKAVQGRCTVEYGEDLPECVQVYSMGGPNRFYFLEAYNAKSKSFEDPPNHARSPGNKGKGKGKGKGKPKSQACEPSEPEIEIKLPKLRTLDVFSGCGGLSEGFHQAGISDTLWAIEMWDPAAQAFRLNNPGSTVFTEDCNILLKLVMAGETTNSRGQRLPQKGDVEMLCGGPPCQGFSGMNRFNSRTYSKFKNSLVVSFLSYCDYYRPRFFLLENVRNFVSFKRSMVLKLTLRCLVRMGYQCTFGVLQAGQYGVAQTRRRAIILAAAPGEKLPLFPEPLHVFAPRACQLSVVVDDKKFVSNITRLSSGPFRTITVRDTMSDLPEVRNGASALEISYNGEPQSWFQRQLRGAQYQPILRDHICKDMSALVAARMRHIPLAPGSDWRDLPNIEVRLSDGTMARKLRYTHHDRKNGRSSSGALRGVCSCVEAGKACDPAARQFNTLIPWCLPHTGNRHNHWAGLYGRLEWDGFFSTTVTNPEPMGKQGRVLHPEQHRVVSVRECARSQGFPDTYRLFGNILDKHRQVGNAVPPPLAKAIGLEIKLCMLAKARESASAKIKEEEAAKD
STEP inh: STEP (human) phosphatase inhibition; P54829; recombinant STEP, OMFP fluorogenic substrate, fluorescence; inhibition, % at 20 µM; 360,000 compounds, 0.25% hits; AID 588621;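 active means inhibition at 20 µM, scaled per plate between control wells, above about 37%, limit read from the data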;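 further: 0% = DMSO with enzyme and substrate and 100% = substrate only without enzyme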
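Material: STEP (striatal-enriched tyrosine phosphatase) enzyme, cell-free; Compound dosing: 20 µM single dose in 1% DMSO; Technique: fluorescence read at 480 nm ex / 540 nm em; Times: reaction 20 min, ambient temperature; Medium: 50 mM Bis-Tris pH 6.0 with 2.5 mM DTT and 0.005% Tween 20; Also added: OMFP at 25 µM.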
Rpn11 block: inhibitors of human proteasome Rpn11. O00487. human 26S proteasome, Ub4-pepOG fluorescence polarization; 20S core pre-blocked with epoxomicin. inhibition, % at 20 µM. 360,000 compounds, 0.59% hits. AID 588493;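 active means inhibition at 20 µM, scaled to each plate's controls, above about 33%, limit read from the data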
LMPTP block: blocks human LMPTP phosphatase | 360,000 compounds, 0.22% hits | recombinant LMPTP-A, OMFP fluorogenic substrate, fluorescence intensity | inhibition, % at 20 µM | AID 651560 | P24666;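 active means compounds that cut the enzyme signal by at least half of the control window in the single-dose screen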;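 further: plate controls were DMSO wells with enzyme plus substrate for no effect and substrate without enzyme for full effect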
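Assay system: LMPTP-A, protein tyrosine phosphatase of low molecular weight / Medium: pH 6.0 Bis-Tris buffer with DTT and Triton X-100 / Schedule: 50 min enzyme reaction at room temperature, protected from light / Measured by: endpoint fluorescence intensity from OMFP dephosphorylation / Read-out basis: % inhibition relative to no-enzyme and uninhibited control wells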
DNMT1 interf DR: counter-screen for DNMT1 inhibitors: spectral interference, dose response; shares compounds with DNMT1 inh; molecular beacon fluorescence; IC50, µM; 200 tested, under 10 active; call rule not given here
DNMT1 confirm: confirmation of human DNMT1 inhibitors; AID 602385; inhibition, % at 10 µM; 2,300 compounds, 8% hits; shares compounds with DNMT1 inh; DNMT1 molecular beacon HinP1I cleavage, fluorescence;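 active means average inhibition of at least 30% in the single-concentration confirmation test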
DNMT1 interf: beacon fluorescence artifact counter-screen; shares compounds with DNMT1 inh; DNMT1 molecular beacon spectral interference counterscreen, fluorescence 485/520; activation (fluorescence interference), % at 10 µM; 2,300 compounds, 1% hits; AID 602387;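 active means activation of at least 30% at 10 µM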;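 further: DNMT1 catalytic domain with a HinP1I cleavage step and a FAM/dabcyl DNA beacon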
Numbers without * were called inactive; / = no result shown.

SMILES | Scp-1 inhibitor | DNMT1 inh | STEP inh | Rpn11 block | LMPTP block | DNMT1 confirm | DNMT1 interf | others
O=C(NCc1ccc(Cl)cc1)C1CCN(C(=O)c2ccc(Cl)cc2)CC1 | 10 | 3 | 0 | -4 | 0 | / | /
COc1ccc(Cc2nnc(NC(=O)C3CCN(C(=O)c4ccco4)CC3)s2)cc1 | -5 | 1 | -2 | 3 | 0 | / | /
N=C1C(c2nc3ccccc3s2)=C(O)CN1NC(=O)c1ccccc1[N+](=O)[O-] | 16 | 12 | 2 | -2 | 7 | / | /
COc1ccc(S(=O)(=O)N(CC(=O)Nc2ccc3c(c2)OCO3)c2ccccc2OC)cc1 | -15 | -6 | -4 | 1 | 3 | / | /
c1ccc(CN2CCN(C3=Nc4cccc5cccc3c45)CC2)cc1 | 9 | 0 | 0 | 4 | 7 | / | /
c1ccc(C[C@H]2COc3c4ccccc4nn32)cc1 | / | / | / | / | 0 | / | /
COc1ccc(OC)c(NC(=O)COC(=O)CCC2CCCC2)c1 | -8 | -1 | 4 | 1 | 2 | / | /
O=[N+]([O-])c1ccc(Cl)c(CN2CCN(c3ncc(Cc4ccccc4)cn3)CC2)c1 | / | / | / | / | 1 | / | /
COc1ccc(/C=C(\C#N)C(=O)NCCc2ccccc2)cc1OCc1ccccc1 | -24 | -10 | 1 | 2 | 5 | / | /
Nc1nc2ccccc2n1S(=O)(=O)c1ccc(Cl)cc1 | / | 2 | 1 | -2 | 0 | / | /
O=C(N/N=C/c1cc(Cl)cc([N+](=O)[O-])c1O)NC12CC3CC(CC(C3)C1)C2 | 23 | 72* | 8 | -24 | 78* | 7 | -5
CC(C)=CCC1=C(OCC(=O)O)C(=O)c2ccccc2C1=O | -4 | 71* | 8 | -5 | 6 | -4 | 1
Cc1ccc2[nH]c(C(=O)N3CCC(C(N)=O)CC3)cc2c1 | -8 | -3 | 0 | -4 | -1 | / | /
Cc1cccc(-c2nc(Nc3ccc(N4CCOCC4)cc3)c3ccccc3n2)c1 | 4 | -26 | -3 | 0 | 27 | / | /
CCOc1cc(/C=C2\CCCc3c2nc2ccccc2c3C(=O)O)ccc1OC | -7 | 61* | -50 | -184 | -6 | 2 | 1
COc1ccc2nc(NCCO)[nH]c2c1 | -5 | -1 | -3 | -7 | -2 | / | /
O=[N+]([O-])c1ccc(-c2cc(-c3ccc(Cl)cc3)n[nH]2)cc1 | -4 | 91* | 0 | 4 | 6 | 9 | -1
Cc1nnc(NC(=O)CSc2ccc(-c3ccco3)nn2)s1 | 17 | 53* | 12 | -10 | 9 | 0 | 2
O=C(CN1C(=O)c2ccccc2C1=O)Nc1ccc(-c2nc3ccccc3o2)cc1 | -6 | 78* | 2 | 0 | 0 | 2 | 2
CC(=O)C1=CCC(c2ccccc2)N(S(C)(=O)=O)C1 (stereo unspecified) | / | 11 | -2 | 3 | -3 | / | /
COc1cccc(=O)c2c(C)n(CC(=O)c3ccccc3)c(C)c12 | 18 | 63* | 4 | 16 | 18 | 0 | 1
Cc1ccc(-n2cccc2/C=C2\C(=N)N3N=C(c4ccco4)SC3=NC2=O)cc1 | 97* | 87* | 63* | / | 44 | 5 | -7
O=C1C2CC=C(Cl)CC2C(=O)N1CCCCCCN1C(=O)C2CC=C(Cl)CC2C1=O (stereo unspecified) | 71* | 61* | 5 | -31 | 4 | 10 | 0
COc1cc(O)cc(O)c1C(=O)/C=C/c1ccccc1 | -4 | 0 | 2 | 4 | 2 | / | /

Source: PubChem
